Only some compounds are listed: those with a hit (about 2.9% of all), similar ones and a draw of the others.
MC4R ag barr: activates human MC4R beta-arrestin recruitment; P32245; U2OS MC4R beta-arrestin complementation, luminescence; percent of melanotan II response, DMSO zero; activation, % at 8.9 µM; hit rate 0.98% among 360,000;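 active = activation above a per-plate cutoff, the mean activation of sample wells on that plate plus 3 SD, cut at about 8% in these data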
Target sequence (P32245 whole entry, looked up): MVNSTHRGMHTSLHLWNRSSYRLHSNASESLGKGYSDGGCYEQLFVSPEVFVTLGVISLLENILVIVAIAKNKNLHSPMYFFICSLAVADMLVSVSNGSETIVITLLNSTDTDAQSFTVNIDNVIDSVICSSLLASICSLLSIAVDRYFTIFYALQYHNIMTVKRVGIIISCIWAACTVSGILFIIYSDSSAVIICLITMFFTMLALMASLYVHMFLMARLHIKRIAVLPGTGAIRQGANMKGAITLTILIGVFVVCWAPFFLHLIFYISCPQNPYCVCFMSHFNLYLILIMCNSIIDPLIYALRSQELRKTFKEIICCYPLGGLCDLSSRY
Efflux pump mplx: blocks antifungal efflux pumps in multiplex yeast assay. inhibition, % at 10 µM. hit rate 0.44% among 330,000. S. cerevisiae Candida pump triplex, Nile Red efflux. AID 485275;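 active = plate passing quality check with inhibition over a set limit, or well fluorescence over plate mean plus 4 SD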;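 note: Nile Red retained in pooled yeast measured as flow cytometry median fluorescence; higher means more Nile Red kept so more efflux inhibition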
TAG inh: reduces triacylglycerol accumulation in H9c2 cells; Nile Red lipid (TAG) fluorescence; cells loaded with 200 µM oleic acid; inhibition, % at 12.5 µM; hit rate 0.66% among 230,000;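 active = pattern-corrected inhibition of lipid staining of at least 50% with the nuclear-stain viability signal not falling by more than 50%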
MC4R antag cAMP: antagonists of human melanocortin 4 receptor (MC4R) | AID 540295 | inhibition, % at 6.5 µM | hit rate 0.48% among 360,000 | P32245 | MC4R-expressing cells, MTII-stimulated cAMP, LANCE TR-FRET;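 active = inhibition above its plate's cutoff, the mean of tested wells on that plate plus 3 SD, cut at about 29% in these data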
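System – human MC4R-expressing U2OS cells · Also added – Melanotan II · Dosing – one concentration, 6.5 µM nominal · Timing – 30-min compound, 1-h challenge, 1-h detection, room temperature · Measured by – Eu-cAMP/anti-cAMP TR-FRET, emission 671 nm · Replicates – singlicate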
GalR3 antag: blocks the human galanin receptor 3; inhibition, % at 3 µM; O60755; hit rate 0.44% among 360,000; HEK293 GalR3-CNG cAMP membrane potential fluorescence; galR3 body fused to GalR1 C-terminus;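 active = inhibition above the screen-wide average plus 3 SD, cut at about 13% in these data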;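 note: forskolin and galanin both at EC90 stimulate the cells; cAMP rise reported by CNG channel membrane potential dye signal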
Calb FLC: affects C. albicans growth with fluconazole. AID 1979. growth inhibition, % (no concentration beside the values). C. albicans CaCi-2 + fluconazole, Alamar Blue growth, 48 h. hit rate 0.57% among 300,000;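 active = growth inhibition above about 58% in most replicates, limit read from the data, passing the limit was not always enough; inconclusive = exactly half the replicates above a set limit; inactive = most replicates below a set limit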;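 note: all wells also contain fluconazole at 8 µg/ml as a sub-toxic cotreatment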
Of the large screens only hits and unclear results are named; the others gave an inactive call.

Oc1ccc(/C=N/Nc2ccc(C(F)(F)F)cn2)c(O)c1	Calb FLC 100 (no result: TAG inh)
N#C/C(=C/c1ccc(O)c(O)c1)c1nc2ccccc2[nH]1	Efflux pump mplx 2.0 (no result: TAG inh)
COc1ccc2c3c(ccc2c1)C(=O)/C(=C/O)CC3	MC4R ag barr 26.1 (no result: Efflux pump mplx, Calb FLC)
Oc1cccc(C(Nc2nccs2)c2ccc3cccnc3c2O)c1 (configuration not stated)	Calb FLC 102.8
COc1ccc(C(=O)c2oc3nc(C)cc(C)c3c2N)cc1	none
Cc1nc2ccc(C(=O)Nc3cccc(OCC(=O)N(C)C)c3)cn2c1N(C)CC1CCCCC1	none (no result: Efflux pump mplx, Calb FLC)
CCOC(=O)C1NN=C(C(=O)c2ccccc2)C1c1ccccc1 (configuration not stated)	none (no result: TAG inh)
CSc1cnc2c(N)nc(N(C)C)nc2n1	Calb FLC 95.1 (no result: TAG inh)
O=C(NCc1ccc2c(c1)OCO2)C(=O)NCC(c1ccco1)N1CCN(c2ccccc2)CC1 (configuration not stated)	none
O=C(Nc1ccc(Nc2ccccc2)cc1)c1cc([N+](=O)[O-])ccc1Cl	none
Cc1cccc(/C=C/C(=O)c2ccc([N+](=O)[O-])o2)c1	none
O=C(Nc1cccc(C(F)(F)F)c1)c1csc(-c2ccncc2)n1	none
CCCNC(=O)C1(C)CCN(C(=O)c2ccc(F)c(Cl)c2)C1 (configuration not stated)	none (no result: Efflux pump mplx, Calb FLC)
Cc1cc(N)n(Cc2ccc(Cl)cc2)n1	none
N#C/C(=C\c1ccc(-c2ccccc2C(=O)O)o1)c1nc2ccccc2[nH]1	none (no result: TAG inh)
Cc1ccc(-n2nc3c(N4CCC(C(=O)NCc5ccccc5C)CC4)nnc(C)c3c2C)cc1	MC4R ag barr 9.6 (no result: TAG inh, GalR3 antag)
O=C(NNc1ccccc1[N+](=O)[O-])Nc1ccc(Cl)c(Cl)c1	none (no result: TAG inh)
COc1ccc(/C=N/NC(=O)c2cc(O)c(O)c(O)c2)cc1Cn1cc([N+](=O)[O-])cn1	Calb FLC 96.7 (no result: Efflux pump mplx)
Cc1ccc(C(=O)N/N=C\c2ccc(OC(=O)c3cccc(F)c3)cc2)cn1	none (no result: TAG inh)
CCCCNC(=O)CCC(=O)Nc1ccc2nc(N3CCOCC3)cc(C)c2c1	none
C[C@H](CO)N1C[C@H](C)[C@H](CN(C)C(=O)Nc2cccc(F)c2)Oc2cc(Br)ccc2S1(=O)=O	none (no result: MC4R ag barr, Efflux pump mplx, TAG inh, MC4R antag cAMP, Calb FLC)
O=[N+]([O-])c1ccc(O)c(/C=N/Nc2nn[nH]n2)c1	none
CCN(CC)c1ccc(N=Cc2ccc(N(CC)CC)cc2O)cc1	Calb FLC 78 (no result: TAG inh)
COc1cc(C(=O)N/N=C/c2ccc(OC(=O)c3ccccc3Cl)c(OC)c2)ccc1O	MC4R ag barr 11 (no result: GalR3 antag)
Cc1ccc(S(=O)(=O)Nc2ccc3ccccc3c2)cc1	MC4R ag barr 9.4 (no result: Efflux pump mplx, Calb FLC)
COc1ccc2ccccc2c1/C=N/NC(=O)c1sc(N)c(C#N)c1C	MC4R ag barr 10 (no result: TAG inh)
CCN(CCCNC(=O)Cn1ncc2c(=O)oc3ccccc3c21)c1cccc(C)c1	MC4R ag barr 9.4 (no result: GalR3 antag)
CCC(C)CN1C(=O)CSCC1(C)C(=O)NC(C)C (configuration not stated)	none (no result: MC4R ag barr, Efflux pump mplx, TAG inh, MC4R antag cAMP, Calb FLC)
C#CCOCCOCCOCCNc1nc(N2CCN(C(=O)CCCCCCCCCCNC(=O)[C@H]([C@@H](C)CC)n3cc(CCCCCN)nn3)CC2)nc(N2CCN(C(=O)CCCCCCCCCCNC(=O)[C@H]([C@@H](C)CC)n3cc(CCCCN=C(N)N)nn3)CC2)n1	MC4R antag cAMP 57 (no result: GalR3 antag, Calb FLC)
CC(=O)Nc1ccc(N2CCCCC2)c(C(=O)Nc2cccc(C)c2)c1	Calb FLC 94
CCOc1cc(/C=N/O)cc(Br)c1OCC(=O)NCc1ccccc1	none (no result: TAG inh)
Cc1cc(SCC(=O)N/N=C/c2ccc(O)cc2O)c(C)cc1Br	Calb FLC 101 (no result: TAG inh)
CCOC(=O)c1c(SCCN2CCCC2)n(-c2ccccc2)c(=S)n(-c2ccccc2)c1=O	TAG inh 82 (no result: Efflux pump mplx, Calb FLC)
CC(C)(C)OC(=O)N1CCC[C@@H]1C(=O)NCc1ccccc1Cl	none (no result: MC4R ag barr, Efflux pump mplx, TAG inh, MC4R antag cAMP, Calb FLC)
CCCCNC(=O)CSc1nc2ccccc2c(=O)n1CC1COc2ccccc2O1 (configuration not stated)	MC4R ag barr 9.4 (no result: TAG inh)
CCOC(=O)CSc1nnc(-c2cc(OC)c(OC)c(OC)c2)o1	none
Cc1ccc(NC(=O)C2(C)CCN2C2Cc3ccccc3C2)cc1 (configuration not stated)	MC4R ag barr 8.4 (no result: Efflux pump mplx, Calb FLC)
CCC(=O)NC(c1ccccc1OC)c1ccc2cccnc2c1O (configuration not stated)	Calb FLC 103.1 (no result: TAG inh, GalR3 antag)
c1cncc(CNc2nc(-c3cccnc3)nc3ccccc23)c1	none (no result: TAG inh)
COc1ccc(NC(=S)N2CCCC2)cc1OC	none
